Assay results gathered from unrelated publications.
Each line is one published result; the experiments were not run side by side.
Observed: cell growth or viability

`OC(c1cc(C(F)(F)F)nc2c(C(F)(F)F)cccc12)C1CCCCN1` (centres unmarked) gave an IC50 of 8000 nM (SH-SY5Y; resazurin).
`CCNCCCn1c2c(c3cc(OC)c(OC)cc3c1=O)C(=O)c1cc3c(nc1-2)OCO3` has an IC50 of 137 nM (SK-N-MC; MTS; 72 h).
For `[H]/N=C(\N/C(=N/[H])Nc1ccc(Cl)cc1)NC(C)C`, the IC50 was over 50000 nM (SH-SY5Y; resazurin).
`Nc1ccc(/C=C/C(=O)N2CCc3c(oc4c(-c5ccc(F)cc5)cc(-c5ccc(C(=O)N6CCC(F)(F)CC6)nn5)cc34)C2)cn1` has an IC50 of 250 nM (Pan02; CCK-8; 72 h).
The IC50 of `COc1cc2c3c(n(CCCN4CCOCC4)c(=O)c2cc1OC)-c1nc2c(cc1C3=O)OCO2` is reported as 698 nM (SK-N-MC; MTS; 72 h).
The IC50 of `Nc1ccc(/C=C/C(=O)NCc2cc3cc(-c4ccc(C(=O)N5CCC(F)(F)CC5)cc4)cc(-c4ccc(F)cc4)c3o2)cn1` is reported as 1640 nM (Pan02; CCK-8; 72 h).
For `CCN(CC)CCCC(C)Nc1ccnc2cc(Cl)ccc12` (centres unmarked), the IC50 was 44000 nM (SH-SY5Y; resazurin).
With `CC(C)(C)c1cnc(CSc2cnc(NC(=O)C3CCN(CCCCCCCCSc4cccc5c4CN(C4CCC(=O)NC4=O)C5=O)CC3)s2)o1` (centres unmarked) the viability was 22.4% (HuT78; trypan blue; 0.25 µM, 48 h).
`O=C(C=Cc1ccccc1)Nc1cc(-c2ccnc(N3CCC(O)CC3)c2)ccn1` has an IC50 of 528 nM (HCC1937; MTT; 72 h).
With `CCN(CCO)CCCC(C)Nc1ccnc2cc(Cl)ccc12` (centres unmarked) the IC50 was over 50000 nM (SH-SY5Y; resazurin).
With `CC(C)c1ccccc1[C@@H]1CCCN1C1CC2(CCN(c3ccc(C(=O)NS(=O)(=O)c4ccc(NC[C@H]5CC[C@](C)(O)CC5)c([N+](=O)[O-])c4)c(Oc4cnc5[nH]ccc5c4)c3)CC2)C1` the IC50 was 7430 nM (MM.1R; ATP luminescence; 48 h).
`C#Cc1nc(C2=C(C)C(OC(=O)C(C)(C)C)/C(=N\OC(=O)C(C)(C)C)C2)cs1` (centres unmarked) gave a CC50 of 73 nM (HT-1080).
`CC(C)(C)c1cnc(CSc2cnc(NC(=O)C3CCN(CCCCCSc4cccc5c4CN(C4CCC(=O)NC4=O)C5=O)CC3)s2)o1` (centres unmarked) gave a viability of 9.46% (HuT78; trypan blue; 0.25 µM, 48 h).
`C=CC(=O)NC1CCN(c2ncc3ncnc(Nc4ccc(Oc5ccc6c(c5)ncn6C)c(C)c4)c3n2)CC1` gave an EC50 of 11 nM (KNS-62).
